Measured values: ChEMBL document CHEMBL1124154, “Polycyclic aryl- and heteroarylpiperazinyl imides as 5-HT1A receptor ligands and potential anxiolytic agents: synthesis and structure-activity relationship studies” (J Med Chem, 1988)

What was measured:
Mus musculus [1] = assay: Inhibition of apomorphine induced stereotyped behavior (i.p.); format: functional; settings: ip
Rattus norvegicus [2] = species: Rattus norvegicus; assay: Concentration required to produce 50% block in avoidance responding in conditioned avoidance response test in rat; format: functional
Outline: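 Trained rats in shelf-jump and/or discrete-trial conditioned avoidance paradigms. Drug given ip or po to at least five rats per dose, with a control session before each drug run. Trials without avoidance (avoidance block) were counted per dose as a percentage of total trials, with control set at 100%. AB50 was taken from a least-squares dose-effect regression line.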

[3] = biological target: T1, 5-hydroxytryptamine receptor 1A (Rattus norvegicus, UniProt P19327); assay: In vitro inhibition of [3H]-8-hydroxy-2-(di-n-propylamino)tetralin binding to 5-hydroxytryptamine 1A receptor from rat hippocampal tissue.
T1 sequence (P19327 whole entry): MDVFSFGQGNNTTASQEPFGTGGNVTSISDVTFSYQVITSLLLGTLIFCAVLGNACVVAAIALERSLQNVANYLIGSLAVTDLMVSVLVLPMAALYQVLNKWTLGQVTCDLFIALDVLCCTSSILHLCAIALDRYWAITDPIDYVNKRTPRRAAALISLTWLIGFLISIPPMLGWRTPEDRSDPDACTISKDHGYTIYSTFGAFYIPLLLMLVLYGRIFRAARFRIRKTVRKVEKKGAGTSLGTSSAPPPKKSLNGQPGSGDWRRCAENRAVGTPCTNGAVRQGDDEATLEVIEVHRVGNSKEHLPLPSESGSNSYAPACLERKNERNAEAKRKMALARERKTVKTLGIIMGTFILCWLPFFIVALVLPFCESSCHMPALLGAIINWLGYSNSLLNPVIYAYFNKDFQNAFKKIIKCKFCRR

[4] = Ratio of ED50 stereotyped behavior in mice; format: functional
D(2) dopamine receptor = D(2) dopamine receptor (Rattus norvegicus, UniProt P61169); assay: In vitro inhibition of [3H]spiperone binding to Dopamine receptor D2 from rat brain limbic tissue; format: tissue-based, Limbic system
Outline: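 Limbic tissue (nucleus accumbens, septum, olfactory tubercle) from Sprague-Dawley rats, washed membranes at 0.2-0.3 mg protein. Incubated with 0.3 nM [3H]spiroperidol and a range of drug concentrations, 10 min at 37 °C, in Tris buffer pH 7.1 with NaCl, KCl, CaCl2, ascorbate and pargyline. Filtered through GF/B and counted by scintillation. Nonspecific binding defined with 1 μM (+)-butaclamol.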

Mus musculus [5] = assay: Inhibition of apomorphine induced stereotyped behavior in mice after intraperitoneal administration; format: functional; settings: ip
Outline: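 Male CF-1 mice (20-25 g, acclimated ≥3 days) received ip compound in 0.25% Tween 80 at 1, 10, 30 and 60 mg/kg (six/dose), alongside vehicle controls. After 30 min they were challenged with apomorphine 1 mg/kg sc. Stereotypy was scored every 5 min and totaled over the 30-min session.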

[6] = biological target: D(2) dopamine receptor (Rattus norvegicus) (UniProt P61169); assay: In vitro inhibition of [3H]spiperone binding to dopamine receptor D2 from rat brain limbic tissue at 1 uM; format: tissue-based; settings: Limbic system
Mus musculus [7] = assay: Inhibition of apomorphine induced climbing behavior in mice after intraperitoneal administration; format: functional; settings: ip
Outline: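 Male CF-1 mice (20-25 g), acclimated at least 3 days, received compound in 0.25% Tween 80 ip at 1, 10, 30 and 60 mg/kg (six/dose) or vehicle. 30 min later they were challenged with apomorphine 1 mg/kg sc. Climbing was scored every 5 min and totaled over 30 min.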

Rattus norvegicus [8] = assay: Concentration required to produce 50% block in avoidance responding in conditioned avoidance response test in rat following peroral administration; format: functional
Outline: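 Previously trained rats were given compound po at pretreatment time to at least five rats per dose in a conditioned avoidance paradigm (shelf-jump or discrete trial). A control session preceded each drug run. Trials without avoidance were counted as a % of total trials, with control set at 100%. AB50 came from a least-squares dose-effect regression line.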

[9] = biological target: T2, 5-hydroxytryptamine receptor 1A (Rattus norvegicus) (UniProt P19327); assay: In vitro inhibition of [3H]-8-hydroxy-2-(di-n-propylamino)tetralin binding to 5-hydroxytryptamine 1A receptor from rat hippocampal tissue at 1 uM; settings: Hippocampus
T2 sequence (whole entry): T1 sequence (P19327 whole entry)

[10] = biological target: D(2) dopamine receptor (Rattus norvegicus) (UniProt P61169); assay: In vitro inhibition of [3H]spiperone binding to Dopamine receptor D2 from rat brain limbic tissue at 10 uM; format: tissue-based; settings: Limbic system
[11] = biological target: T2, 5-hydroxytryptamine receptor 1A (Rattus norvegicus); assay: In vitro inhibition of [3H]-8-hydroxy-2-(di-n-propylamino)tetralin binding to 5-hydroxytryptamine 1A receptor from rat hippocampal tissue; settings: Hippocampus; concentration not given here

Sequence of D(2) dopamine receptor (Rattus norvegicus) (P61169 whole entry): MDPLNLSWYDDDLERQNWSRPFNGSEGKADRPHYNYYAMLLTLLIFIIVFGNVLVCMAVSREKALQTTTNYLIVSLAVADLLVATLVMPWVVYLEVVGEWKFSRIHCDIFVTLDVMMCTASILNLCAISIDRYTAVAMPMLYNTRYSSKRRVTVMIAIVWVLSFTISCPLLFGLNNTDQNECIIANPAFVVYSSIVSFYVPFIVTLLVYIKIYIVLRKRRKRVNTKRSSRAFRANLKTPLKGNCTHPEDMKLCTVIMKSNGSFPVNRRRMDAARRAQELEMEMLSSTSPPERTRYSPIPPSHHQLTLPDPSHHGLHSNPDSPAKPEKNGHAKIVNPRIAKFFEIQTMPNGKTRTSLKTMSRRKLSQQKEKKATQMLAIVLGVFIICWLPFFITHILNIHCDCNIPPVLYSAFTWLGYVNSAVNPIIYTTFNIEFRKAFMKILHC
Sequence of D(2) dopamine receptor (P61169 whole entry): as above

| Compound | AB50 (Rattus norvegicus [2]) | Ratio [4] | ED50 (Mus musculus [5]) | inhibition [6] | also measured |
| --- | --- | --- | --- | --- | --- |
| COc1ccccc1N1CCN(CCCCN2C(=O)C3C4C=CC(C5CC45)C3C2=O)CC1.Cl (configuration not stated) | 40 mg/kg | 1 | 10 mg/kg | – | ED50 (Mus musculus [1]): 10 mg/kg; Ki [3]: 1.3 nM; Ki (D(2) dopamine receptor): 16 nM |
| Cl.O=C1C2C3C=CC(C4CCC34)C2C(=O)N1CCCCN1CCN(c2cnccn2)CC1 (configuration not stated) | 60 mg/kg | 2.1 | 32 mg/kg | 48% | ED50 (Mus musculus [7]): 15 mg/kg |
| O=C1c2ccccc2S(=O)(=O)N1CCCCN1CCN(c2ncccn2)CC1 [IPSAPIRONE] | 19 mg/kg | – | – | – | Ki [3]: 10 nM; AB50 (Rattus norvegicus [8]): 42 mg/kg |
| Cl.O=C1C2C3C=CC(C4CC34)C2C(=O)N1CCCCN1CCN(c2cnccn2)CC1 (configuration not stated) | 49 mg/kg | 2.35 | 33 mg/kg | 33% | inhibition [9]: 68%; ED50 (Mus musculus [7]): 14 mg/kg |
| CC(C)=C1C2C=CC1C1C(=O)N(CCCCN3CCN(c4ncccn4)CC3)C(=O)C21.Cl (configuration not stated) | >40 mg/kg | – | – | – | inhibition [10]: 50% |
| O=C1CC2(CCCC2)CC(=O)N1CCCCN1CCN(c2ncccn2)CC1 [BUSPIRONE] | 5 mg/kg | – | – | – | AB50 (Rattus norvegicus [8]): 32 mg/kg |
| Cl.O=C1C2C3C=CC(C4CCC34)C2C(=O)N1CCCCN1CCN(c2ccc(C(F)(F)F)cn2)CC1 (configuration not stated) | >40 mg/kg | – | – | 65% | inhibition [11]: 72% |
